IMP-1 inh – blocks Pseudomonas aeruginosa IMP-1 metallo-beta-lactamase | purified IMP-1, nitrocefin hydrolysis, epi-absorbance fluorescence | inhibition, % at 5.6 µM | 290,000 compounds, 0.45% hits | AID 1556;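 active means inhibition above the mean plus 3 SD of all compounds in the same screening run, cut at about 4.5% in these data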;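 further: 0% = IMP-1 with DMSO and 100% = DMSO wells lacking enzyme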
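System: purified IMP-1; amount: IMP-1 0.2 nM before substrate addition; compound: single dose, 5.6 µM; times: 25 °C, 15 min preincubation, 25 min reaction; signal: Epi-absorbance via hydrolysed-nitrocefin quenching of white-plate fluorescence, 480/530 nm, EDTA stop; benchmarks: DMSO with and without IMP-1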
Runt-CBFb FRET – inhibitors of human RUNX1 Runt domain binding to CBFb. Q01196+Q13951. Cerulean-Runt/Venus-CBFb FRET ratio 530/480, 1 h. inhibition, % at 20 µM. 220,000 compounds, 0.46% hits. AID 1496;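 active means inhibition over about 50% at 20 µM in the single-dose screen, limit read from the data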;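 further: 0% = DMSO wells and 100% = excess unlabeled CBFb competitor control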
Target sequence (Q01196 whole entry, looked up, the tested form may be a part): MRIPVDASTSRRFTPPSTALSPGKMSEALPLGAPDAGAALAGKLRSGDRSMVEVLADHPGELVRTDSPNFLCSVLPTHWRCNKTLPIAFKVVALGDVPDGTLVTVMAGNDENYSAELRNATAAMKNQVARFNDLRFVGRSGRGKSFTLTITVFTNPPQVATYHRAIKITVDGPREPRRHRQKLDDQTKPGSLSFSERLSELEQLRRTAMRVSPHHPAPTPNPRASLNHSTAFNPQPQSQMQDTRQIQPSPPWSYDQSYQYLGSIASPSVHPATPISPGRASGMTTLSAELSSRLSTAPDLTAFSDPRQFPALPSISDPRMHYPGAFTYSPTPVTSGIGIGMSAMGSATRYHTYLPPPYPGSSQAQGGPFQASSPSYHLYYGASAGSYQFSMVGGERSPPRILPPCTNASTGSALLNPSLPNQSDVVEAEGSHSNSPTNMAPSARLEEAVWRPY
Target sequence (Q13951 whole entry, looked up, the tested form may be a part): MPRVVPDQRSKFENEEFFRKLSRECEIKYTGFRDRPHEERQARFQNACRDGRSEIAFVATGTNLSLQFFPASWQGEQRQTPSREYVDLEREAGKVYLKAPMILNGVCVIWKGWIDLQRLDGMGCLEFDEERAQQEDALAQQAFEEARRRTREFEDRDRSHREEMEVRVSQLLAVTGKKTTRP
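Assay system: Cerulean-Runt domain / Medium: Tris 50 mM pH 7.5, KCl, K2SO4, 0.01% BSA / Timing: protein complex preformed 1 h, compound exposure 1 h, room temperature, dark / Measured by: FRET, excitation 422 nm, emission at 530 and 480 nm / Evaluation: loss of energy transfer signal / Control set: 5 µM unlabeled CBFb as full-inhibition high control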
Runt-SMMHC FRET – Runt domain-CBFb-SMMHC interaction inhibition. Q01196+Q13951. Cerulean-Runt/Venus-CBFb-SMMHC FRET ratio 530/480, 1 h. inhibition, % at 20 µM. 220,000 compounds, 0.74% hits. AID 1434;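 active means mean inhibition across duplicate retests at 20 µM reaching about 50%, limit read from the data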;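 further: 0% = DMSO wells and 100% = wells with excess untagged CBFb-SMMHC; inhibitors lower the FRET ratio by blocking Runt binding to CBFb-SMMHC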
VIM-2 inhibitor – inhibitors of Pseudomonas aeruginosa VIM-2 metallo-beta-lactamase. purified VIM-2, nitrocefin hydrolysis, epi-absorbance fluorescence. 290,000 compounds, 0.89% hits. inhibition, % at 5.6 µM;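 active means inhibition above the mean of all tested compounds plus 3 SD, cutoff set per screening run, cut at about 7.5% in these data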;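 further: red hydrolysis product quenches plate fluorescence so inhibitors raise well fluorescence; 0% = enzyme with DMSO and 100% = DMSO without enzyme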
RanGTP-Imp inh – inhibitors of RanGTP-importin-beta interaction, primary screen, biochemical, FRET, CFP-Ran, YFP-importin-beta, homogeneous | 300,000 compounds, 1.1% hits | AID 2216 | inhibition, % (no concentration beside the values) | cell-free CFP-Ran/YFP-importin-beta FRET ratio;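 active means more than half of the replicate wells show a fall in the fluorescence ratio signal beyond about 16%, limit read from the data, passing the limit was not always enough; inconclusive means exactly half of the replicate wells pass the set limit; inactive means fewer than half of replicates pass the limit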;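 further: 0% = DMSO wells and 100% = Ran loaded with GDP instead of GTP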
* hit, by the source's call; ? = inconclusive; . = no result shown; ! = not confirmed by another sample. Only some compounds are listed: those with a hit (about 2.6% of all), similar ones and a draw of the others.

SMILES | IMP-1 inh | Runt-CBFb FRET | Runt-SMMHC FRET | VIM-2 inhibitor | RanGTP-Imp inh
CCCn1c(=O)[nH]c(=O)c2c1nc(-c1cc([N+](=O)[O-])ccc1Cl)n2CCOC | -3.2 | . | . | -2.4 | 3.0
N#C/C(=C\c1c(N2CCOCC2)nc2ccccn2c1=O)C(=O)NC1CCS(=O)(=O)C1 (stereo not given) | -3.2 | 9.5 | 81.7* | -3.3 | 3.2
Cc1cccc(-n2c3nc(=O)[nH]c(=O)c-3cc3cc([N+](=O)[O-])ccc32)c1 | -0.8 | 20.7 | 54.6* | -3.3 | 2.4
O=C(NCCc1ccc(Cl)cc1)c1cccc(NC2=NC3CS(=O)(=O)CC3S2)c1 (stereo not given) | -5.5 | . | . | -1.2 | 2.3
Clc1cncc(Cl)c1NNc1c2ccccc2nc2ccccc12 | -1.7 | 128.4* | 82.6* | 2.3 | 22.9*
CC(=O)N(C)/C=C1\Sc2ccccc2C1=O | -2.0 | 29.7 | 76.3* | 6.2 | ?
CC1(C)CC(=O)C=C(Nc2ccc(O)c(C(=O)O)c2)C1 | -0.8 | . | . | -1.1 | -2.6
CCOc1cc(S(=O)(=O)NCCCn2ccnc2)ccc1Cl | -2.7 | . | . | -2.4 | -1.4
CCc1c(C)c2ccc(O)c(CN(C)C)c2oc1=O | -5.7 | 49.5 | 130.8* | -0.8 | 9.4
CC1Sc2ccc(C(=O)Nc3ncccc3O)cc2NC1=O (stereo not given) | . | . | . | . | 0.8
Cc1cccc2c(N)c3c(nc12)CCCC3 (tested in a mixture with another compound) | -2.7 | 2.4 | -3.5 | -0.5 | .
O=C(c1ccco1)N1CCN(c2ccc([N+](=O)[O-])cn2)CC1 | 0.4 | . | . | -1.0 | 7.0
Cc1ccc(-n2c(-c3cn(C)nc3C)n[nH]c2=S)cc1 | -4.8 | . | 12.7 | 8.9* | 8.7
Clc1ccc(CN2CCN(c3ncccn3)CC2)cc1 | 1.1 | . | . | -0.1 | 2.2
COc1ccc(CC(=O)N/N=C/c2ccc(C)s2)cc1 | . | . | . | . | -4.3
COc1ccc2[nH]c(=O)c3c(c2c1)OC(C)(C)C=C3 | 39.2* | -2.5 | -0.2 | -1.5 | 3.4
O=c1[nH]c2ccccc2n1Cc1ccccc1 | -2.5 | -0.9 | -1.7 | -2.8 | 0.2
O=c1c2ccccc2nc(-c2ccccc2)n1CCCn1ccnc1 | -5.1 | -0.5 | 3.3 | -0.3 | -4.5
CC1CN(CC(=O)N2CCc3[nH]c4ccccc4c3C2)CC(C)O1 (stereo not given) | -3.0 | -27.5 | -7.4 | -8.7 | 27.7*
COc1ccc2cc(C#N)c(N3CCN(Cc4nnnn4CCC(C)C)CC3)nc2c1 | -2.4 | -3.9 | 0.1 | 1.1 | -5.2
COc1ccc(C(=O)Nc2ccccc2-c2ccccc2)cc1Cl | 5.2* | -1.7 | -1.1 | -0.8 | 3.9
N#CC1=C(N)OC2=C(CCc3ccccc32)C1c1ccccc1Cl (stereo not given) | -1.6 | 12.2 | 29.5 | 1.4 | 3.9
CC(C)(C)NC(=O)CSc1nnc(C2CC2)n1-c1ccccc1 | -3.3 | -1.1 | 2.1 | -0.2 | 52.2*
CCCC(=O)Nc1nn(C)c2nc3cc(C)ccc3cc12 | . | -0.4 | -0.7 | . | 6.3
NC(=S)N/N=C/c1ccc(-c2cc(Cl)ccc2Cl)o1 | -6.5 | 16.1 | 1.4 | -1.5 | -2.8
SMILES | IMP-1 inh | Runt-CBFb FRET | Runt-SMMHC FRET | VIM-2 inhibitor | RanGTP-Imp inh
Cc1ccc(NC(=O)c2c(-c3c(F)cccc3Cl)noc2C)cc1F | 41.0* | 0.5 | 6.8 | 6.6 | 13.4
Cc1nn(C)c(-c2n[nH]c(=S)n2-c2ccccc2)c1Cl | -2.4 | 9.7 | 1.9 | 3.5 | 2.3
c1ccc(CSc2ccc(-c3ccco3)nn2)cc1 | -1.4 | 41.1 | 34.0 | 0.1 | 0.7
O=C(NCCCn1ccnc1)C(=O)NCC1OCCN1S(=O)(=O)c1ccc(Br)cc1 (stereo not given) | 7.0* | 1.6 | -1.4 | -1.3 | -2.1
CC(=O)N=c1c(C#N)cc2c(=O)n3ccccc3nc2n1Cc1ccccc1 | -1.9 | 138.3* | 81.1* | -3.1 | 32.4*
N#Cc1cc(Cl)c(N2CCOCC2)cc1C#N | -2.7 | 0.5 | -2.8 | -3.5 | 4.4
COCCn1c(=N)c(S(=O)(=O)c2ccc(F)cc2)cc2c(=O)n3ccccc3nc21 | 1.4 | . | . | 2.3 | 159.9*
COC(=O)/C(=C(O)\C=C\c1ccccc1[N+](=O)[O-])c1nc2ccccc2[nH]1 | -3.0 | . | . | 0.9 | -5.2
CC1CC(C)CN(CC(=O)N2CCc3[nH]c4ccccc4c3C2)C1 (stereo not given) | -2.4 | -16.8 | -26.2 | 1.9 | 7.7
OCCN1CCN(c2ncnc3c2sc2nc(N4CCOCC4)c4c(c23)CCC4)CC1 | 0.3 | -3.2 | -2.6 | 9.9* | 0.1
O=C(NCCCn1ccnc1)C(=O)NCC1OCCN1S(=O)(=O)c1ccc(F)cc1 (stereo not given) | 10.3* | -0.4 | 2.3 | -1.9 | 3.5
CC(C)c1[nH]nc2c1C1(CCN(Cc3ccccc3)CC1)C(C#N)=C(N)O2 | -3.4 | 49.7 | 59.1* | 2.6 | 20.6*
O=C(O)Cn1c(O)c(C=Nc2ccccc2)sc1=S | -2.3 | 31.5 | 73.1* | -3.7 | 31.0*!
Cc1ccnc(N2CCN(c3c4c(c(C#N)c5nc6ccccc6n35)CCC4)CC2)c1 | 1.0 | . | . | -3.7 | .
COc1ccc(N=Nc2cc(C)c(O)c(CN3CCCCC3)c2)cc1 | -1.2 | -3.4 | -4.9 | -2.1 | 4.2
N#CC1=C(N)SC(N)=C(C#N)C1c1ccc(C(F)(F)F)cc1 | -0.3 | 37.6 | 40.8 | -3.8 | 23.9*
COc1cc(C2c3sc(=O)[nH]c3SC3C(=O)N(c4ccc(C)cc4)C(=O)C32)ccc1O (stereo not given) | -3.1 | 18.7 | -2.0 | -2.2 | 5.2
CC(C)(C)C1CCc2c(sc(NC(=O)c3cc(C4CC4)on3)c2C#N)C1 (stereo not given) | 4.9* | 1.0 | 5.8 | -5.3 | 1.5
CCN(CC)C(=O)COc1coc(CN2CCN(c3ccccc3F)CC2)cc1=O | -3.4 | . | . | -2.3 | 1.1
Nn1c(SCc2ccc([N+](=O)[O-])cc2)nc2ccccc2c1=O | 7.6* | . | . | -2.4 | 1.6
CCOc1ccccc1C(=O)N/N=C/c1cccc2cccnc12 | -4.8 | 2.6 | 2.5 | 9.2* | -2.3
NC(=O)C1CCN(C(=O)COc2ccc3c(c2)oc(=O)c2ccccc23)CC1 | -1.1 | . | . | 11.7* | -0.4
Cc1ccc(NC(=O)CNC(=O)c2ccco2)cc1 | -3.5 | . | . | -2.3 | -4.4
CN(C)c1ccc(/C=C/C(=O)c2cccnc2)cc1 | 7.8* | -141.6 | -139.9 | 4.2 | -44.5
COc1ccc(C2N(c3ccccc3)CCN2c2ccccc2)cc1O | -2.8 | -0.7 | -2.2 | -2.2 | 25.1*
O=C(NC1CCN(S(=O)(=O)c2ccccc2F)CC1)c1cccnc1 | -1.9 | . | . | -1.8 | -2.5
O=C(CNC(=O)Cn1ccc2ccccc2c1=O)NCCCN1CCN(c2cccc(Cl)c2)CC1 | -2.3 | -1.6 | -8.5 | -0.2 | 20.9*
CCOC(=O)C1CCN(C(=O)c2cc3c(=O)n4cccc(C)c4nc3s2)CC1 | -0.5 | . | . | 10.4* | 4.3
Cc1c(O)ccc2c(CC(=O)N[C@@H](Cc3ccccc3)C(=O)O)cc(=O)oc12 | -0.1 | . | . | -3.6 | 68.0*
Cc1ccc(S(=O)(=O)N2CCCC2CNC(=O)C(=O)Nc2ccc(F)cc2)cc1 (stereo not given) | . | . | . | . | 31.5*
